From ChEMBL document CHEMBL3400028, “Evaluation of Aconitum diterpenoid alkaloids as antiproliferative agents” (2015)

How the values were obtained:
Format in all cases: functional
A549 = experiment: Antiproliferative activity against human A549 cells by sulforhodamine B assay
How it was run: (§1)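 Cells in RPMI 1640 (25 mM HEPES, 2 mM L-glutamine, 10% heat-inactivated FBS, antibiotics) at 37 °C, 5% CO2. Seeded at 3–5 × 10³/well with graded concentrations, paclitaxel as assay control, for 72 h. TCA-fixed, stained with 0.04% SRB, dye dissolved in 10 mM Tris, A515 read. GI50 is the concentration halving absorbance versus untreated cells; three or more experiments.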

KB = experiment: Antiproliferative activity against human KB cells by sulforhodamine B assay; how it was run: as §1
DU-145 = experiment: Antiproliferative activity against human DU145 cells by sulforhodamine B assay; how it was run: as §1
[1] = Antiproliferative activity against multidrug-resistant P-gp expressing human KBVIN cells by sulforhodamine B assay
How it was run: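 Vincristine-resistant KB subline kept in 100 nM vincristine, then grown 7–10 days without it before testing. RPMI 1640 with 10% FBS, 37 °C, 5% CO2. 3–5 × 10³ cells/well exposed 72 h to a concentration series, paclitaxel as assay control. SRB staining after TCA fixation, A515 read. GI50 is the 50% absorbance reduction versus untreated cells; three or more experiments.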

[2] = Selectivity ratio of GI50 for human KB cells to GI50 for multidrug-resistant P-gp expressing human KBVIN cells
How it was run: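 Ratio of GI50 in parental KB to GI50 in P-gp-overexpressing KB-VIN. […] KB-VIN cells were grown 7–10 days without vincristine before the assay.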

Row | SMILES | GI50 (A549) | GI50 (KB) | GI50 (DU-145) | GI50 [1] | RatioGI50 [2]
1 | CCN1C[C@]2(C)CC[C@H](OC)[C@@]34[C@@H]5C[C@H]6[C@H](OC)[C@@H]5[C@@]5(C[C@@H]6OC)OCO[C@@]5(C(=O)[C@H]23)[C@@H]14 [PACININE] | > 20 µM | > 20 µM | > 20 µM | > 20 µM | >20
2 | C=C1[C@H]2C[C@@]3([C@@H]1OC(=O)c1ccccc1)[C@@H](C[C@@H]2OC(=O)c1ccccc1)[C@@]12C4[C@@H]3C[C@@H]1[C@@](C)(CC[C@@H]2O)CN4CC | > 20 µM | > 20 µM | > 20 µM | > 20 µM | >20
3 | CCN1C[C@]2(COC)CC[C@H](OC)[C@]34C1C([C@H](OC)[C@H]23)[C@]1(OC(C)=O)[C@H]2[C@@H](OC(=O)c3ccc(OC)cc3)[C@](O)(C[C@H]24)[C@@H](OC)[C@@H]1O [DEOXYJESACONITINE] | > 20 µM | > 20 µM | > 20 µM | > 20 µM | >20
4 | C=C1[C@H]2C[C@@H]3C4N(C(=O)/C=C/c5ccccc5)C[C@]5(C)CCC[C@@]46[C@@H]5C(=O)C[C@]3([C@@H]1O)[C@H]6[C@H]2O (stereo not given in full) | > 20 µM | > 20 µM | > 20 µM | > 20 µM | >20
5 | C=C1[C@H]2C[C@@H]3C4N5C[C@]6(C)CCC[C@@]47[C@@H]6[C@@H]5C[C@]3([C@@H]1O)[C@H]7[C@H]2OC(=O)c1cccc(C(F)(F)F)c1 | > 20 µM | > 20 µM | > 20 µM | > 20 µM | >20
6 | CCN1C[C@]2(COC)[C@H](O)C[C@H](OC)[C@]34C1[C@H]([C@H](OC)[C@H]23)[C@]1(OC(C)=O)[C@H]2[C@@H](OC(=O)c3ccc(OC)cc3)[C@](O)(C[C@H]24)[C@@H](OC)[C@@H]1O | > 20 µM | > 20 µM | > 20 µM | > 20 µM | >20
7 | C=C1[C@H]2C[C@@H]3C4N5C[C@]6(C)CCC[C@@]47[C@@H]6[C@@H]5C[C@]3([C@@H]1OC(=O)c1ccc([N+](=O)[O-])cc1)[C@H]7[C@H]2OC(=O)c1ccc([N+](=O)[O-])cc1 | 6.9 µM | 5.3 µM | 1 µM | 5.5 µM | 0.96
8 | C=C1[C@H]2C[C@@H]3C4N5C[C@]6(C)CCC[C@@]47[C@@H]6[C@@]5(O)C[C@]3([C@@H]1OC(=O)c1cccnc1)[C@H]7[C@H]2OC(=O)c1cccnc1 | > 20 µM | > 20 µM | > 20 µM | > 20 µM | >20
9 | C=C1[C@H]2C[C@@H]3C4N5C[C@]6(C)CCC[C@@]47[C@@H]6[C@@H]5C[C@]3([C@@H]1OC(=O)c1ccccc1)[C@H]7[C@H]2O | > 20 µM | > 20 µM | > 20 µM | > 20 µM | >20
10 | CCN1C[C@]2(COC)CC[C@H](OC)[C@]34C1C([C@H](OC)[C@H]23)[C@]1(OC(C)=O)[C@H]2[C@@H](OC(=O)c3ccccc3)[C@](O)(C[C@H]24)[C@@H](OC)[C@@H]1O [DEOXYACONITINE] | > 20 µM | > 20 µM | > 20 µM | > 20 µM | >20
11 | C=C1[C@H]2C[C@@H]3C4N5C[C@]6(C)CCC[C@@]47[C@@H]6[C@@H]5C[C@]3([C@@H]1O)[C@H]7[C@H]2OC(=O)c1ccc(OC)cc1 | > 20 µM | > 20 µM | > 20 µM | > 20 µM | >20
12 | C=C1[C@H]2C[C@@H]3C4N5C[C@]6(C)CCC[C@@]47[C@@H]6[C@@H]5C[C@]3([C@@H]1OC(=O)/C=C/c1cccc(C(F)(F)F)c1)[C@H]7[C@H]2OC(=O)/C=C/c1cccc(C(F)(F)F)c1 | 5.5 µM | 4.1 µM | 6.2 µM | 3.1 µM | 1.3
13 | C=C1[C@@H](OC(C)=O)[C@]23C[C@@H]1[C@@H](O)C[C@H]2[C@@]12C4C3C[C@@H]1[C@@]1(C)CC[C@H]2OC1N4CC [DEHYDROLUCIDUSCULINE] | > 20 µM | > 20 µM | > 20 µM | > 20 µM | >20
14 | C=C1[C@@H](O)[C@]23C[C@@H]1[C@@H](OC(=O)c1ccccc1)C[C@H]2[C@@]12C4C3C[C@@H]1[C@@](C)(CC[C@H]2O)CN4CC | > 20 µM | > 20 µM | > 20 µM | > 20 µM | >20
15 | C=C1[C@@H](O)[C@]23C[C@@H]1[C@@H](OC(=O)c1ccc(OC)c(OC)c1)C[C@H]2[C@@]12C4C3C[C@@H]1[C@@](C)(CC[C@H]2O)CN4CC | > 20 µM | > 20 µM | > 20 µM | > 20 µM | >20
